Assay results reported in ChEMBL document CHEMBL3779882, “The cysteine releasing pattern of some antioxidant thiazolidine-4-carboxylic acids” (Eur J Med Chem, 2016).

Columns and labels:
Assay type in all cases: physicochemical
[1] = Antioxidant activity assessed as cupric ion reducing activity treated with MeOH solution measured as ratio of sample to trolox molar extinction coefficient after 20 mins by CUPRAC assay
Method in brief: (§1)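 Reagents prepared separately: 10 mM CuSO4, 7.5 mM neocuproine and 1 M ammonium acetate buffer pH 7.0. Samples serially diluted from 6.75 μM to 1000 μM; Trolox reference at 10–70 μM. Each concentration run in triplicate. Incubated at 50°C for 20 min, then absorbance read at 450 nm for Cu(I)-neocuproine. TEAC = ε_sample/ε_Trolox.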

[2] = Antioxidant activity assessed as cupric ion reducing activity treated with 5% DMSO measured as ratio of sample to trolox molar extinction coefficient after 20 mins by CUPRAC assay; method in brief: as §1
[3] = Antioxidant activity assessed as DPPH free radical scavenging activity treated with 5% DMSO after 50 mins
Method in brief: (§2)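 Samples serially diluted from 6.75 μM to 1000 μM; BHT reference at 125–2000 μM. Sample added to 0.1 mM DPPH solution in 1:5 volume ratio. Kept in the dark at RT for 50 min, then absorbance read at 517 nm. Triplicates. Scavenging % = [1−(A_average−A_blank)/(A_control−A_blank)]×100. IC50 reported in μM as the level scavenging 50% of radical.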

[4] = Antioxidant activity assessed as DPPH free radical scavenging activity treated with methanol after 50 mins; method in brief: as §2
[5] = Chemical stability in 5% aqueous DMSO assessed as compound remaining at 20 uM after 20 mins by HPLC analysis; settings: read-out: Stability
[6] = Chemical stability in 5% aqueous DMSO assessed as compound remaining at 20 uM measured immediately post treatment by HPLC analysis; settings: read-out: Stability
Method in brief: (§3)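 Ring opening followed by reversed-phase HPLC-DAD on a C18 column (4.6 × 250 mm). Mobile phase water:acetonitrile 30:70 at 0.5 ml/min, 25°C. Detection at 254 nm, 5 μL injections. Cysteine release tracked from the peak of the aldehyde freed by ring cleavage. Injections made right after dissolution and again after 50 min.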

[7] = Chemical stability in PBS buffer assessed as compound remaining at 20 uM after 20 mins by HPLC analysis; settings: read-out: Stability
[8] = Chemical stability in 5% aqueous DMSO assessed as compound remaining at 20 uM after 50 mins by HPLC analysis; settings: read-out: Stability; method in brief: as §3
[9] = Chemical stability in PBS buffer assessed as compound remaining at 20 uM measured immediately post treatment by HPLC analysis; settings: read-out: Stability; method in brief: as §3
[10] = Chemical stability in PBS buffer assessed as compound remaining at 20 uM after 50 mins by HPLC analysis; settings: read-out: Stability; method in brief: as §3
[11] = Chemical stability in 0.1 M phosphoric acid at pH 2 assessed as compound remaining at 20 uM measured immediately post treatment by HPLC analysis; settings: read-out: Stability; method in brief: as §3
[12] = Chemical stability in 0.1 M phosphoric acid at pH 2 assessed as compound remaining at 20 uM after 20 mins by HPLC analysis; settings: read-out: Stability
[13] = Chemical stability in 0.1 M phosphoric acid at pH 2 assessed as compound remaining at 20 uM after 50 mins by HPLC analysis; settings: read-out: Stability; method in brief: as §3
[14] = Chemical stability in MeOH solution assessed as compound remaining at 20 uM measured immediately post treatment by HPLC analysis; settings: read-out: Stability; method in brief: as §3
[15] = Chemical stability in MeOH solution assessed as compound remaining at 20 uM after 20 mins by HPLC analysis
[16] = Chemical stability in MeOH solution assessed as compound remaining at 20 uM after 50 mins by HPLC analysis; method in brief: as §3

SMILES	Ratio [1]	Ratio [2]	IC50 ([3]; read-out: IC50)	IC50 [4]	remaining at 20 min, 20 µM [5]	remaining at 0 min, 20 µM [6]	remaining at 20 min, 20 µM [7]	remaining at 50 min, 20 µM [8]	remaining at 0 min, 20 µM [9]	remaining at 50 min, 20 µM [10]	remaining at 0 min, 20 µM [11]	remaining at 20 min, 20 µM [12]	remaining at 50 min, 20 µM [13]	remaining at 0 min, 20 µM [14]	Stability [15]	Stability [16]	IC50 [3]
O=C(O)[C@@H]1CSC(c2ccccc2)N1 (mixture of isomers)	1.54	0.99	45.2 µM	844 µM	27.8%	76.3%	27.8%	13.8%	78.4%	13.8%	85%	62.4%	49.9%	96.1%	95.7%	95.4%	
O=C(O)[C@@H]1CSC(c2cccc(Cl)c2)N1 (mixture of isomers)	1.5	ND(Insoluble)															ND(Insoluble)
O=C(O)[C@@H]1CSC(c2ccc(Cl)cc2)N1 (mixture of isomers)	1.52	ND(Insoluble)															ND(Insoluble)
Cc1ccc(C2N[C@H](C(=O)O)CS2)cc1 (mixture of isomers)	1.22	ND(Insoluble)															ND(Insoluble)
O=C(O)[C@@H]1CSC(c2cccc(F)c2F)N1 (mixture of isomers)	0.83	0.84	46.8 µM	> 1000 µM	50%	83.7%	69.3%	28.7%	92.7%	50.1%	87.3%	64.6%	43.5%	100%	100%	98.8%	
Cc1ccccc1C1N[C@H](C(=O)O)CS1 (mixture of isomers)	0.57	0.75	39 µM	46.1 µM	5.9%	6.8%	11.3%	5.6%	15.2%	8.9%	12.9%	11.3%	10.1%	4%	4.1%	4.2%	
N#Cc1ccccc1C1N[C@H](C(=O)O)CS1 (mixture of isomers)	ND(Insoluble)	ND(Insoluble)	> 1000 µM	> 1000 µM													
O=C(O)[C@@H]1CSC(c2c(F)cccc2F)N1 (mixture of isomers)	0.83	1.05	38.3 µM	343 µM	39.2%	53.8%	61.1%	38.2%	79.4%	46.9%	96.2%	72.3%	54.8%	100%	99.4%	98.2%	
O=C(O)[C@@H]1CSC(c2cccc(Cl)c2Cl)N1 (mixture of isomers)	0.93	0.99	61.7 µM	46.2 µM	16.6%	17.8%	17.4%	15.7%	15.3%	17.9%	21.7%	17.5%	14.2%	15.5%	25.2%	38.2%	
O=C(O)[C@@H]1CSC(c2ccccc2Br)N1 (mixture of isomers)	0.8	1	37.7 µM	39.1 µM	16.2%	19%	16.3%	14.3%	11.6%	18.5%	14.1%	11.5%	9.5%	70.5%	74%	75.6%	
O=C(O)[C@@H]1CSC(c2ccc([N+](=O)[O-])cc2)N1 (mixture of isomers)	0.74	ND(Insoluble)															ND(Insoluble)
COc1ccccc1C1N[C@H](C(=O)O)CS1 (mixture of isomers)	0.96	0.79	29.5 µM	343 µM	43.9%	82.8%	34%	26.8%	82.5%	21%	92.9%	78.9%	67.6%	100%	98.6%	97.3%	
COc1ccc(C2N[C@H](C(=O)O)CS2)cc1 (mixture of isomers)	ND(Insoluble)	ND(Insoluble)															ND(Insoluble)
Cc1cc(C(C)(C)C)c(O)c(C(C)(C)C)c1 [BUTYLATED HYDROXYTOLUENE]				517 µM													ND(Insoluble)
N[C@@H](CS)C(=O)O [CYSTEINE]	0.63	0.49	18.4 µM	19.2 µM													
